# Laboratory results taken from the array DNA melting data of Ke et al. (doi:10.1101/2024.01.08.574731).
# Tests used:
# [1] = folding enthalpy; higher = less favourable; fluorescence melt of hairpins on a sequencing array, two-state fit; settings: sodium 0.088 M
# Procedure, shortened: (§1)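 On a sequenced MiSeq flow cell, library hairpins with annealed Cy3 and quencher oligos were imaged for Cy3 fluorescence in 2.5 °C steps up to 60 °C, in 50 mM Na-HEPES pH 8.0, 25 mM NaCl. Normalisation used pre-quench Cy3 and control constructs. Bootstrapped two-state fits gave melting temperature and folding enthalpy, combined by inverse variance across four replicates and with fitted temperatures raised by 9.35 °C to match UV melts.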
# [2] = melting temperature; fluorescence melt of hairpins on a sequencing array, two-state fit, raised by 9.35 °C to match UV melts; settings: sodium 0.088 M
# Procedure, shortened: as §1
sequence,measurement,setting,value
GGCAACCGAAAGGTAGCC (((.(((....))).))),folding enthalpy,[1],-33.6 kcal/mol
same,Tm,[2],62.4 °C
GATCTAATATTAGATC ((((((....)))))),folding enthalpy,[1],-40.3 kcal/mol
same,Tm,[2],43.2 °C
GCGAGGCGAAAGCTTTGC ((.(.((....)).).)),folding enthalpy,[1],-20.3 kcal/mol
same,Tm,[2],51.5 °C
GCTTTTGGAAACAAAGGC ((.((((....)))).)),folding enthalpy,[1],-28.9 kcal/mol
same,Tm,[2],43 °C
GTGCTCGAAAGAGGCCAC ((((((....)))..))),folding enthalpy,[1],-16 kcal/mol
same,Tm,[2],35.9 °C
GTGGGCGAAAGCCGGCAC ((((((....)))..))),folding enthalpy,[1],-12.1 kcal/mol
same,Tm,[2],45.8 °C
GCGGACTACCGC ((((....)))),folding enthalpy,[1],-27.9 kcal/mol
same,Tm,[2],54 °C
GATCGGACACCCGATC ((((((....)))))),folding enthalpy,[1],-41.5 kcal/mol
same,Tm,[2],54.7 °C
GCCTAACGAAAGTTCGGC (((.(((....))).))),folding enthalpy,[1],-34.8 kcal/mol
same,Tm,[2],52.4 °C
GCTCACCGAAAGGTTAGC (((.(((....))).))),folding enthalpy,[1],-31 kcal/mol
same,Tm,[2],49.9 °C
GGACCGGGAAACCGGCCC ((.((((....)))).)),folding enthalpy,[1],-19.9 kcal/mol
same,Tm,[2],57.9 °C
GGCGTACGAAAGTAAGCC (((.(((....))).))),folding enthalpy,[1],-35.1 kcal/mol
same,Tm,[2],59.3 °C
GGCCATCCGAAAGGAGCC (((..(((....)))))),folding enthalpy,[1],-20.1 kcal/mol
same,Tm,[2],42.8 °C
GATCTCCATGAGATC ((((((...)))))),folding enthalpy,[1],-42.1 kcal/mol
same,Tm,[2],53.3 °C
GCGGCGCGAAAGCCACGC (((..((....))..))),folding enthalpy,[1],-20.8 kcal/mol
same,Tm,[2],61.7 °C
GCGGAGAAATCCGC (((((....))))),folding enthalpy,[1],-29.1 kcal/mol
same,Tm,[2],61.8 °C
GTTGCCGAAAGGCCGAAC ((((((....)))..))),folding enthalpy,[1],-7.22 kcal/mol
same,Tm,[2],27.1 °C
GCAGCGGCGAAAGCCTGC (((..(((....)))))),folding enthalpy,[1],-12.9 kcal/mol
same,Tm,[2],52.2 °C
GCACACGGAAACGTGCGC ((.((((....)))).)),folding enthalpy,[1],-42.2 kcal/mol
same,Tm,[2],60.5 °C
GATCCGCATACGGATC ((((((....)))))),folding enthalpy,[1],-37.9 kcal/mol
same,Tm,[2],61.5 °C
GCTAACCGAAAGGTGAGC (((.(((....))).))),folding enthalpy,[1],-32.1 kcal/mol
same,Tm,[2],59.7 °C
GCTGATGGAAACATTGGC ((..(((....)))..)),folding enthalpy,[1],-31 kcal/mol
same,Tm,[2],36 °C
GATCTGCAAACAGATC ((((((....)))))),folding enthalpy,[1],-35.9 kcal/mol
same,Tm,[2],48.5 °C
CGTTCGGAAACGACGACG ((((((....)))..))),folding enthalpy,[1],-15.9 kcal/mol
same,Tm,[2],37.5 °C
GATCCTTTAGAGGATC ((((((....)))))),folding enthalpy,[1],-43.7 kcal/mol
same,Tm,[2],52.2 °C
GGAATAGCGAAAGCTTCC (((..(((....)))))),folding enthalpy,[1],-20.2 kcal/mol
same,Tm,[2],39.2 °C
GATCGAAGATTCGATC ((((((....)))))),folding enthalpy,[1],-35.5 kcal/mol
same,Tm,[2],51.4 °C
GCGAAGTCTCGC ((((....)))),folding enthalpy,[1],-14.2 kcal/mol
same,Tm,[2],47.7 °C
GTTAGCGAAAGCTCTAAC ((((((....)))..))),folding enthalpy,[1],-8.83 kcal/mol
same,Tm,[2],25.6 °C
GGGACTCGAAAGAGACCC (((.(((....))).))),folding enthalpy,[1],-39.2 kcal/mol
same,Tm,[2],59.5 °C
GGATACGAAAGTATTTCC ((((((....)))..))),folding enthalpy,[1],-24.9 kcal/mol
same,Tm,[2],28.1 °C
GCGTGCCTACGC ((((....)))),folding enthalpy,[1],-27.6 kcal/mol
same,Tm,[2],57 °C
GGCATCGAAAGATCGGCC ((((((....)))..))),folding enthalpy,[1],-23.7 kcal/mol
same,Tm,[2],41.1 °C
GATCACAGGGGTGATC ((((((....)))))),folding enthalpy,[1],-33.6 kcal/mol
same,Tm,[2],56.2 °C
GATCACTTTTGTGATC ((((((....)))))),folding enthalpy,[1],-43.1 kcal/mol
same,Tm,[2],59 °C
GCGAGGCTTCGC ((((....)))),folding enthalpy,[1],-17.9 kcal/mol
same,Tm,[2],66.7 °C
GGTGTGGGAAACCGCACC ((((.((....)).)))),folding enthalpy,[1],-42.9 kcal/mol
same,Tm,[2],60.4 °C
GCGTTGCGAAAGCACAGC ((..(((....)))..)),folding enthalpy,[1],-20.9 kcal/mol
same,Tm,[2],51.1 °C
GTTGCTGGAAACAGTGAC ((..(((....)))..)),folding enthalpy,[1],-28.4 kcal/mol
same,Tm,[2],39.2 °C
GGCGTCGAAAGACCGCC ((((((....))).))),folding enthalpy,[1],-34.5 kcal/mol
same,Tm,[2],60.5 °C
GGGTCTCGAAAGAGCCCC (((.(((....))).))),folding enthalpy,[1],-37.9 kcal/mol
same,Tm,[2],57.4 °C
GAACGAGGAAACTTGTTC ((((.((....)).)))),folding enthalpy,[1],-28.7 kcal/mol
same,Tm,[2],43.2 °C
GTCTAGGGAAACCTAGAC (((((((....))))))),folding enthalpy,[1],-40.4 kcal/mol
same,Tm,[2],56.2 °C
GCGCCCGAAAGGGTACGC ((((((....)))..))),folding enthalpy,[1],-27.4 kcal/mol
same,Tm,[2],55.1 °C
GATCTAGTATTAGATC ((((((....)))))),folding enthalpy,[1],-37.5 kcal/mol
same,Tm,[2],47.1 °C
GCGTGGCTACGC ((((....)))),folding enthalpy,[1],-23.4 kcal/mol
same,Tm,[2],58.5 °C
